Assay results gathered from unrelated publications.
Each line is one published result; the experiments were not run side by side.
KIT T670I/V559D: Mast/stem cell growth factor receptor Kit (KIT, Homo sapiens, UniProt P10721, T670I/V559D)
KIT D816H: Mast/stem cell growth factor receptor Kit (KIT, Homo sapiens, UniProt P10721, D816H)
KIT A829P: Mast/stem cell growth factor receptor Kit (KIT, Homo sapiens, UniProt P10721, A829P)
KIT: Mast/stem cell growth factor receptor Kit (KIT, Homo sapiens, UniProt P10721)
KIT L576P: Mast/stem cell growth factor receptor Kit (KIT, Homo sapiens, UniProt P10721, L576P)
KIT D816V: Mast/stem cell growth factor receptor Kit (KIT, Homo sapiens, UniProt P10721, D816V)
KIT V559D: Mast/stem cell growth factor receptor Kit (KIT, Homo sapiens, UniProt P10721, V559D)
KIT V559D/V654A: Mast/stem cell growth factor receptor Kit (KIT, Homo sapiens, UniProt P10721, V559D/V654A)
KIT autoinhibited: Mast/stem cell growth factor receptor Kit, autoinhibited (KIT, Homo sapiens, UniProt P10721)

| SMILES | target | test | setting | remaining binding |
| --- | --- | --- | --- | --- |
| O=C(NCCCN1CCOCC1)c1ccc(Nc2ncc(Cl)c(-c3ccc(Cl)s3)n2)cc1 | KIT T670I/V559D | binding, competition with immobilised ligand | 1 µM | 2.3% |
| c1cncc(-c2cccc(Nc3nccc(NC4CCCCC4)n3)c2)c1 | KIT D816H | binding, competition with immobilised ligand | 10 µM | 13% |
| C[C@H]1CCN(c2nccc(-c3cnn4ncccc34)n2)C1 | KIT A829P | binding | 1 µM | 83% |
| Cc1nc(NC(=O)N2CCC[C@H]2C(N)=O)sc1-c1ccnc(C(C)(C)C(F)(F)F)c1 | KIT | binding, competition with immobilised ligand | 10 µM | 100% |
| O=C(c1ccc(Nc2nccc(-c3cc4ccccc4s3)n2)cc1)N1CCC(N2CCCC2)CC1 | KIT A829P | binding, competition with immobilised ligand | 1 µM | 31% |
| N#Cc1ccccc1CSc1nnc2c(n1)[nH]c1ccccc12 | KIT | binding, competition with immobilised ligand | 10 µM | 100% |
| CN(c1nccc(-c2cnn3ncccc23)n1)C1CC1 | KIT L576P | binding | 1 µM | 100% |
| CC(=O)N1CCC(c2ccc(C(=O)NC3=NCCN3)cc2C(F)(F)F)CC1 | KIT D816V | cell-free assay, competition with immobilised ligand | 1 µM | 91% |
| CNC(=O)[C@@H]1CC[C@@H](n2c(-c3ccc4cnccc4c3)nc3ccc(C(=O)NCc4cccc(C(N)=O)c4)cc32)C1 | KIT V559D | binding, competition with immobilised ligand | 1 µM | 100% |
| O=C(NCC1CCOCC1)c1n[nH]cc1NC(=O)c1c(F)cccc1F | KIT D816V | binding, competition with immobilised ligand | 1 µM | 100% |
| COc1ccc2c(c1)O[C@@H](c1ccc(OC)c(OC)c1)C[C@H]2NC(=O)C1(c2ccc3c(c2)OC(F)(F)O3)CC1 | KIT A829P | cell-free assay, competition with immobilised ligand | 1 µM | 75% |
| CN1CCN(c2ccc(Nc3nccc(-c4cccc([N+](=O)[O-])c4)n3)cc2C(F)(F)F)CC1 | KIT V559D/V654A | binding | 10 µM | 0% |
| CN(C)c1nccc(-c2cnc3ncccn23)n1 | KIT V559D/V654A | binding | 1 µM | 100% |
| Cc1nc(Cc2cccc(C(F)(F)F)c2)sc1-c1ccc(C(N)=O)nc1 | KIT D816V | cell-free assay, competition with immobilised ligand | 1 µM | 81% |
| C=CC(=O)N1CCC(C(=O)NCC(=O)N2CCN(c3nc(-c4cnc(N)nc4C(F)F)nc(N4CCOCC4)n3)CC2)CC1 | KIT D816H | binding, competition with immobilised ligand | 1 µM | 100% |
| O=C(NCCCN1CCOCC1)c1ccc(Nc2nccc(-c3cc4ccccc4s3)n2)cc1 | KIT T670I/V559D | binding, competition with immobilised ligand | 1 µM | 29% |
| COc1ncc2cc3ccccc3nc2c1C#N | KIT V559D | cell-free assay, competition with immobilised ligand | 5 µM | 94% |
| COc1cnc(Nc2cccc(S(N)(=O)=O)c2)nc1N1CCN(c2ccccc2)C(=O)C1 | KIT T670I/V559D | binding, competition with immobilised ligand | 1 µM | 100% |

| SMILES | target | test | setting | remaining binding |
| --- | --- | --- | --- | --- |
| CCN1CCN(Cc2ccc(C(=O)Nc3ccc(C)c(Oc4ccc5c(c4)CC(=O)N5)c3)cc2C(F)(F)F)CC1 | KIT A829P | binding, competition with immobilised ligand | 1 µM | 100% |
| CO[C@H]1CC[C@H](CNc2ccc(S(=O)(=O)NC(=O)c3ccc(N4CCN(CC5=C(c6ccc(Cl)cc6)CC(C)(C)CC5)CC4)cc3Oc3cnc4[nH]ccc4c3)cc2[N+](=O)[O-])CC1 | KIT V559D | cell-free assay, competition with immobilised ligand | 1 µM | 99% |
| O=C(c1ccc(Nc2ncc(Cl)c(-c3cc4ccccc4s3)n2)cc1)N1CCC(N2CCCC2)CC1 | KIT V559D/V654A | binding, competition with immobilised ligand | 1 µM | 50% |
| O=C(Nc1cccnn1)N1CCC(=Cc2cccc(Oc3ccc(C(F)(F)F)cn3)c2)CC1 | KIT A829P | cell-free assay, competition with immobilised ligand | 1 µM | 96% |
| C[C@@H](c1ccc(-n2cnc3c(N)ncnc32)cc1)N1CCc2nn(C)c(Cc3ccccc3)c2C1=O | KIT V559D | binding, competition with immobilised ligand | 0.1 µM | 32% |
| COc1cnc(Nc2cccc(S(N)(=O)=O)c2)nc1N1CCN(c2ccccc2)CC1 | KIT D816H | binding, competition with immobilised ligand | 1 µM | 66% |
| N#CC1(c2ccccn2)CCN(Cc2cc(C(=O)N3CCCC3)c(=O)n3ccccc23)CC1 | KIT A829P | cell-free assay, competition with immobilised ligand | 1 µM | 50% |
| F[C@@H]1CCN(c2nccc(-c3cnn4ncccc34)n2)C1 | KIT D816V | binding | 1 µM | 100% |
| Cn1cc(Cl)c2c(Oc3c(F)cc(Nc4cc(Cl)nc(N)n4)cc3F)ccnc21 | KIT A829P | cell-free assay, competition with immobilised ligand | 0.1 µM | 63% |
| N[C@@H]1CCN(c2nccc(-c3cnn4ncccc34)n2)C1 | KIT V559D | binding | 1 µM | 100% |
| O=C(Nc1c[nH]nc1C(=O)NC1CCNCC1)c1cc(F)cc(F)c1 | KIT T670I/V559D | binding, competition with immobilised ligand | 1 µM | 100% |
| O=C(c1ccc(Nc2ncc(Cl)c(-c3ccc(Cl)s3)n2)cc1)N1CCC(N2CCCC2)CC1 | KIT autoinhibited | binding, competition with immobilised ligand | 1 µM | 7.2% |
| CN(C)C(=O)Cn1cc(-c2nc(C3(c4ccc(-c5cnc(N)nc5)cc4)CC3)no2)cn1 | KIT | cell-free assay, competition with immobilised ligand | 1 µM | 93% |
| c1cnn2ncc(-c3ccnc(N4CCC45COC5)n3)c2c1 | KIT autoinhibited | binding | 1 µM | 56% |
| CN1CCN(c2ccc(Nc3nccc(-c4ccccc4)n3)cc2C(F)(F)F)CC1 | KIT D816H | binding | 10 µM | 17% |
| Cc1cnn2ncc(-c3ccnc(N(C)C)n3)c2c1 | KIT L576P | binding | 1 µM | 100% |
| Cc1cnc(Nc2ccc(C(=O)N3CCC(N4CCCC4)CC3)cc2)nc1-c1cc2ccccc2s1 | KIT D816H | binding, competition with immobilised ligand | 1 µM | 7.8% |
| Nc1ncc2c(n1)-c1c([nH]c3ccc(C#CC4CC4)cc13)CCCC2 | KIT L576P | binding, competition with immobilised ligand | 1 µM | 100% |
